Paper PMC2788160 (Nutrition Research and Practice, 2009)

Assays:
Caco-2 cell monolayer = assay: Apical-to-basolateral uptake in Caco-2 differentiated monolayer; type: in vitro ADME, human; details: for Conc. of aloe-emodin in basolateral side / Conc. of aloin in basolateral side: 1 hr, 37℃; for Absorption percent: Caco-2 cells over 1 hour
Procedure, shortened: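 Caco-2 (passages 26-48; high-glucose DMEM, 10% FBS, 1% nonessential amino acids) on Transwell inserts at 5×10^4 cells/cm2, 18-24 days; TEER >550 Ω·cm2. Apical compound at 5, 10, 50 µM final (DMSO, diluted in HBSS, pH 6.0); basolateral HBSS pH 7.4; 1 hr, 37℃. C18 HPLC with/without sulfatase H-5 (45 min, 37℃) gives parent and conjugates; % absorption = basolateral×100/apical concentration.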

[1] = system: everted gut sac (rat small intestine); assay: Everted gut sac model uptake into serosal side; type: in vitro ADME; details: 10 µM, 1 hr; Fig. 2
Procedure, shortened: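 Rats fasted overnight; small intestine flushed with 0.9% NaCl, everted in warm oxygenated TC 199 medium, filled, cut into ~2.5 cm sacs from upper/mid-jejunum (12-15 per experiment). Sacs incubated 1 hr, 37℃ in 6 ml oxygenated medium with 10 µM compound; serosal fluid collected, volume from sac weights. HPLC with/without sulfatase (difference = conjugates); uptake per mg tissue protein (modified Lowry, BSA standard).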

## O=C1c2cccc(O)c2C(=O)c2c(O)cc(CO)cc21 [aloe-emodin]
Caco-2 cell monolayer; 5 μM apical treatment
  Conc. of aloe-emodin in basolateral side: 0.13 nmol/cm^2 culture area
Caco-2 cell monolayer; 10 μM apical treatment
  Conc. of aloe-emodin in basolateral side: 0.86 nmol/cm^2 culture area
Caco-2 cell monolayer; 50 μM apical treatment
  Conc. of aloe-emodin in basolateral side: 2.51 nmol/cm^2 culture area

## O=C1c2c(O)cccc2C([C@@H]2O[C@H](CO)[C@@H](O)[C@H](O)[C@H]2O)c2cc(CO)cc(O)c21 (stereo partly shown) [aloin]
Caco-2 cell monolayer; 5 μM apical treatment
  Conc. of aloin in basolateral side: 0.11 nmol/cm^2 culture area
Caco-2 cell monolayer; 10 μM apical treatment
  Conc. of aloin in basolateral side: 0.42 nmol/cm^2 culture area
Caco-2 cell monolayer; 50 μM apical treatment
  Conc. of aloin in basolateral side: 1.99 nmol/cm^2 culture area

## CC(=O)Cc1cc(=O)c2c(C)cc(O)c([C@@H]3O[C@H](CO)[C@@H](O)[C@H](O)[C@H]3O)c2o1 [aloesin]
Caco-2 cell monolayer; 5 μM
  Absorption percent: 7.61%
Caco-2 cell monolayer; 10 μM
  Absorption percent: 13.64%
Caco-2 cell monolayer; 50 μM
  Absorption percent: 8.14%
[1]
  % absorption in everted gut sac compared to Caco-2 monolayer: more aloesin were shown to be absorbed in the gut sac compared to the Caco-2 monolayer
